# Assay results taken from ChEMBL document CHEMBL1134791, “2- and 3-substituted 1,4-naphthoquinone derivatives as subversive substrates of trypanothione reductase and lipoamide dehydrogenase from Trypanosoma cruzi: synthesis and correlation between redox cycling activities and in vitro cytotoxicity” (J Med Chem, 2001).
# Legend:
# Trypanothione reductase = Trypanothione reductase (Trypanosoma cruzi, UniProt P28593); assay: Inhibitory activity against Trypanosoma cruzi trypanothione disulfide reductase, assay in presence of 57 uM T(S)2.
# How it was run: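 Assay contained 250 µM NADPH, 57 µM T(S)₂, inhibitor at 0.3–50 µM and 1% DMSO final. Started with enzyme; NADPH loss followed at 340 nm. IC50 in duplicate.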
# Trypanosoma brucei [1] = assay: In vitro antiparasitic activity against Trypanosoma brucei was tested by sigmoidal regression analysis; format: functional; conditions: read-out: ED50 (the source's name)
# How it was run: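 T. b. brucei S427 bloodstream trypomastigotes at 2 × 10⁵/mL in HMI-18 medium, in triplicate, with a 3-fold dilution series starting at 30 µM. Incubated 3 days at 37 °C in 5% CO₂. Pentamidine served as positive control. Viability read by tetrazolium colorimetric assay on day 3. ED50 by sigmoidal regression.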
# [2] = Compound dose toxic against macrophages of Trypanosoma cruzi; format: ADME
# How it was run: (§1)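 Starch-induced peritoneal macrophages from female CD1 mice, 4 × 10⁵/mL in RPMI-1640, infected 5:1 with T. cruzi Y-strain trypomastigotes from MDCK overlay. Drug in 3-fold dilution series, quadruplicate, 3 days. Slides methanol-fixed and Giemsa-stained.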
# Trypanosoma cruzi = assay: In vitro antiparasitic activity against Trypanosoma cruzi was tested by sigmoidal regression analysis; format: functional; conditions: read-out: ED50 (the source's name)
# How it was run: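 Mouse peritoneal macrophages (female CD1, starch-elicited, harvested 24 h) infected with L. donovani amastigotes (strain MHOM/ET/67/L82, hamster spleen) or T. cruzi Y-strain trypomastigotes (5:1, from MDCK overlay). Infected cells exposed to a 3-fold dilution series in quadruplicate for 5 days (L. donovani) or 3 days (T. cruzi). Giemsa-stained slides scored for % macrophages cleared of amastigotes versus untreated cultures. ED50 by sigmoidal regression.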
# [3] = Compound dose toxic against mouse peritoneal macrophages infected with Leishmania donovani; format: ADME
# How it was run: (§2)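 Starch-induced peritoneal macrophages from female CD1 mice, 4 × 10⁵/mL in RPMI-1640, infected with L. donovani (MHOM/ET/67/L82) amastigotes from hamster spleen. Drug in 3-fold dilution series, quadruplicate, 5 days. Giemsa-stained slides.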
# [4] = Compound dose toxic against macrophages of Trypanosoma cruzi (100% inhibition); format: ADME; how it was run: as §1
# [5] = Compound dose toxic against mouse peritoneal macrophages infected with Leishmania donovani (100% inhibition); format: ADME; how it was run: as §2
# Trypanosoma brucei [6] = assay: In vitro antiparasitic activity against Trypanosoma brucei was tested by sigmoidal regression analysis; conditions: read-out: ED50 (the source's name)
# [7] = Compound dose toxic against mouse peritoneal macrophages infected with Leishmania donovani (100 % inhibition); format: ADME; how it was run: as §2
# [8] = Compound dose toxic against macrophages of Trypanosoma cruzi (100 % inhibition); format: ADME; how it was run: as §1
# Chain of Trypanothione reductase (P28593 whole entry): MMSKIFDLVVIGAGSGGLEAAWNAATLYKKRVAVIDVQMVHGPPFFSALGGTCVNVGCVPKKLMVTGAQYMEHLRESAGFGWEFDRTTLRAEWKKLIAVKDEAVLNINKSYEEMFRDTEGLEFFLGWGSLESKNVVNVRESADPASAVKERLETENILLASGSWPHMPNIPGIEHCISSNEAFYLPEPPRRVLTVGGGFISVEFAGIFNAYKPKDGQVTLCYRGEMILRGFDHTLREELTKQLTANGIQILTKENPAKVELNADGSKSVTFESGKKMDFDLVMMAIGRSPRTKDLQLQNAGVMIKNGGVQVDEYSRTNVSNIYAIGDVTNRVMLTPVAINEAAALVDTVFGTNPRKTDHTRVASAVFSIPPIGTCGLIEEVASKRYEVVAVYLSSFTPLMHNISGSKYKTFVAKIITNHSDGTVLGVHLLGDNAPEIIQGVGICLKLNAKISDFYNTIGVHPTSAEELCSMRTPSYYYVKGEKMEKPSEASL
SMILES,IC50 (Trypanothione reductase) [µM],EC50 (Trypanosoma brucei [1]) [µM],Toxic dose [2] [µM],Toxic dose [3] [µM],also measured
CC1=C(NCCCNCCC/N=C2/C(=O)c3ccccc3C(O)=C2C)C(=O)c2ccccc2C1=O,9,> 12.5,10,–,–
CC1=C(CCCC(=O)NCCCNCCCNC(=O)CCCC2=C(C)C(=O)c3ccccc3C2=O)C(=O)c2ccccc2C1=O,11,27,–,–,EC50 (Trypanosoma cruzi): > 49 µM
CC1=C(NCCCNCCCCNCCCNC2=C(C)C(=O)c3ccccc3C2=O)C(=O)c2ccccc2C1=O,6.5,> 1,1,30,–
CC1=C(NCCCNCCCN)C(=O)c2c(O)cccc2C1=O,57,> 12.5,1,–,–
CC1=C(NCCCCN)C(=O)c2ccccc2C1=O,> 57,> 12.5,3,–,–
CC1=C(NCCCNCCCCNCCCN)C(=O)c2c(O)cccc2C1=O,28,> 30,1,–,–
CC1=C(NCCCN2CCN(CCCNC3=C(C)C(=O)c4ccccc4C3=O)CC2)C(=O)c2ccccc2C1=O,10,> 12.5,30,–,–
CN1CCN(CCCNC(=O)CCCCCC2=C(CCCCCC(=O)NCCCN3CCN(C)CC3)C(=O)c3c(O)cccc3C2=O)CC1,0.8,10.1,30,10,–
CC1=C(CCC(=O)NCCCN2CCN(C)CC2)C(=O)c2ccccc2C1=O,38,> 10,30,–,–
CN1CCN(CCCNC(=O)CCCC2=C(CCCC(=O)NCCCN3CCN(C)CC3)C(=O)c3c(O)cccc3C2=O)CC1,11,259,–,–,EC50 (Trypanosoma cruzi): 59 µM
CC1=C(NCCCNCCCCNCCCN)C(=O)c2ccccc2C1=O,28,30,1,30,–
CN1CCN(C(=O)CCCCCC2=C(CCCCCC(=O)N3CCN(C)CC3)C(=O)c3c(O)cccc3C2=O)CC1,2.9,13.1,3,3,–
CC1=C(O)c2cccc(O)c2C(=O)/C1=N\CCCN1CCN(C)CC1,> 57,> 12.5,–,–,Toxic dose [4]: 10 µM; Toxic dose [5]: 30 µM
CC1=C(CCC(=O)NCCCN2CCN(CCCNC(=O)CCC3=C(C)C(=O)c4cccc(O)c4C3=O)CC2)C(=O)c2c(O)cccc2C1=O,2.6,–,–,–,EC50 (Trypanosoma brucei [6]): 30.3 µM; EC50 (Trypanosoma cruzi): 44 µM
CC1=C(NCCCN2CCN(CCCN)CC2)C(=O)c2c(O)cccc2C1=O,39,> 3,3,30,–
CN1CCN(C(=O)CCCCC2=C(CCCCC(=O)N3CCN(C)CC3)C(=O)c3c(O)cccc3C2=O)CC1,5.9,> 56,10,3,–
CC1=C(CCC(=O)NCCCN2CCN(C)CC2)C(=O)c2c(O)cccc2C1=O,16,> 10,10,–,–
CC1=CC(=O)c2ccccc2C1=O [MENADIONE],–,–,10,30,–
CC1=CC(=O)c2c(O)cccc2C1=O [PLUMBAGIN],–,1.5,–,–,Toxic dose [7]: 3 µM; Toxic dose [8]: 10 µM
